Screening data: PubChem BioAssay, several laboratories
Rows were chosen to be rich in hits. Some 3.7% of all compounds tested hit in one or more screens of this group.
NPY-Y1 PAM-ag: potentiates or activates human NPY-Y1 receptor | 220,000 tested, 0.37% active | P25929 | activation, % at 3.6 µM | AID 1304 | NPY-Y1 expressing cells, potentiator/agonist activation; in the data active = activation above about 33%, passing the limit was not always enough;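 also: cells stimulated with NPY at EC10 then isoproterenol at EC100; 0% = low agonist plus stimulus and 100% = saturating agonist plus stimulus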
Target sequence (P25929 whole entry, looked up): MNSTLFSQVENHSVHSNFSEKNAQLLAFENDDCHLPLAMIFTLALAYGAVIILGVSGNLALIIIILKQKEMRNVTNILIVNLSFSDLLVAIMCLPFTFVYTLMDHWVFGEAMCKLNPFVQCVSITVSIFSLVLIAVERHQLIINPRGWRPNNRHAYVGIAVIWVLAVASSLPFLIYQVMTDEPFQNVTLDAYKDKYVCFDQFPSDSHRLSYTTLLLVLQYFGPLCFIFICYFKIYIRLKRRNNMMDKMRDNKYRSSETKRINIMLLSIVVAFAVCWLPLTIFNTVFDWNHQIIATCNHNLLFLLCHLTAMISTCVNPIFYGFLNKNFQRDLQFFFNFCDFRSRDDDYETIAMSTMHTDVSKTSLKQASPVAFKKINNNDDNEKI
KCC2 mod: modulates chloride dependent transport by human KCC2; Q9H2X9; KCC2 cells, thallium flux FluoZin-2 fluorescence; B-score of Tl+ flux slope (higher = more flux/activation; lower = inhibition) at 10 µM; 190,000 tested, 2.2% active;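 active = thallium flux slope and its plate-corrected score both differing from the plate sample mean at a set confidence after two filtering rounds, in either direction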;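 also: slope of fluorescence scaled to starting intensity during 10 to 20 s after thallium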
NPY Y1 blocker: blocks the human neuropeptide Y Y1 receptor; P25929; HEK293-CNG Y1 cells, membrane potential fluorescence; NPY at EC95, then isoproterenol; inhibition, % at 3.6 µM; 200,000 tested, 1% active; AID 1040;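 active = inhibition above the campaign mean inhibition of all tested compounds plus 3 SD, cut at about 20% in these data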;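 also: 0% = DMSO wells given NPY plus isoproterenol and 100% = isoproterenol alone without NPY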
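Test system – HEK293 Y1/CNG channel cell line · Also added – NPY agonist 25 nM, then isoproterenol 1 µM plus Ro 20-1724 25 µM · Compound dosing – one concentration, 3.6 µM, in 0.4% DMSO · Schedule – compound incubation 1 h at room temperature, readout 45 min post-stimulation · Technique – fluorescence, membrane potential probe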
NPY2 pot ag: potentiates or activates human NPY-Y2 receptor | activation, % at 3.6 µM | P49146 | AID 1359 | cells expressing NPY-Y2, potentiator/agonist read-out | 220,000 tested, 0.45% active; in the data active = activation above about 27%;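 also: cells stimulated with NPY near EC25 plus isoproterenol at EC100; 0% = vehicle plus submaximal agonist and 100% = vehicle plus saturating agonist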
Furin inh: human furin inhibition | P09958 | purified furin, fluorogenic substrate cleavage | inhibition, % at 20 µM or 30 µM | 220,000 tested, 0.061% active; in the data active = inhibition above about 25%
NPY-Y2 antag: blocks the human neuropeptide Y Y2 receptor | NPY-Y2 expressing cells, antagonist mode | inhibition, % at 2.7 µM | 140,000 tested, 0.99% active | AID 793; in the data active = inhibition above about 17%;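 also: 0% = vehicle with agonist challenge and 100% = reference antagonist with challenge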
Starred values were filed as active, the others as inactive; x = no result shown.

SMILES	NPY-Y1 PAM-ag	KCC2 mod	NPY Y1 blocker	NPY2 pot ag	Furin inh	NPY-Y2 antag
O=C(COC(=O)c1cc(S(=O)(=O)N2CCCC2)ccc1O)Nc1ccc(S(=O)(=O)N2CCOCC2)cc1	30	0.91	x	8	-11	x
C=CCNC(=S)Nc1sc2c(c1C(=O)OCC)CC(C)(CC)OC2 (configuration not stated)	-27	22*	0	-9	-17	3
Cc1ccc(C(=O)OCC(=O)NCc2cccs2)cc1S(=O)(=O)N1CCOCC1	14	-1.4	4	6	-13	x
CN(c1ccccc1)C(c1ccc(F)cc1)c1nnnn1C1CCCC1 (configuration not stated)	-15	-1.3	6	-7	-14	11
OC(COc1ccc(C2C=CCC2)cc1)CN1CCCCC1 (configuration not stated)	60*	x	-8	73*	-21	1
Cc1ccc2nc(-c3ccccn3)c(Nc3ccccc3C)n2c1	46*	-0.059	7	36*	3	x
COc1ccc(C(=O)NC(=S)NCCO)cc1Br	-2	4.7*	-5	6	-11	10
Cc1c(N=C/C=C2/N(C)c3ccccc3C2(C)C)c(=O)n(-c2ccccc2)n1C	21	0.55	-2	2	26*	0
COc1ccc2nc(NC(=O)CN(c3ccc(C)cc3)S(=O)(=O)c3c(C)nn(C)c3C)sc2c1	55*	x	-14	45*	-11	-9
O=C1CN(C(=O)CNCc2ccccc2)c2ccccc2N1	16	2.1	x	-11	-19	x
CCCCCCC(=O)NNC(=O)c1c(O)c2ccccc2n(CCC)c1=O	-19	2.6	2	-6	0	x
Cc1ccccc1C(=O)NC(=S)Nc1ccc(N2CCOCC2)cc1	24	0.11	2	-8	-17	x
C#CCN(Cc1ccco1)C(=O)c1cc(COc2ccc(F)cc2Cl)on1	-16	-1.6	5	-10	-4	x
CCOC(=O)C(=O)N(Nc1ccccc1C)c1ccccc1C	6	0.94	1	-4	-12	x
Cc1nc(C)c(C(=O)Nc2ccc(Oc3ccccc3)cc2)o1	-6	-4*	-8	-2	-9	2
COC(=O)Cn1c2ccc(Cl)cc2c2nc(C)sc21	24	-0.77	x	-5	-22	x
Cc1ccccc1Nc1c(-c2cccnc2)nc2ccc(Br)cn12	79*	-0.51	-12	74*	-4	x
COc1ccccc1NC(=O)CSc1nc2ccccc2cc1Cc1ccccc1	-70	0.03	26*	-8	-6	21*
COc1ccc(OC)c2sc(NC(=O)c3ccc(Br)s3)nc12	2	6.1*	4	9	-28	-2
Cc1nc(SC(C(=O)c2ccccc2)c2ccccc2)nc2ccccc12 (configuration not stated)	-15	0.56	6	-6	-5	9
COc1cc(C(C(=O)NC2CCCCC2)N(Cc2cccs2)C(=O)Cc2c[nH]c3ccccc23)cc(OC)c1OC (configuration not stated)	5	-0.28	3	32*	-17	9
C/C(=N\NC(=S)Nc1cccc(C)c1)c1cccc(N)c1	-8	9.2*	4	5	-25	-3
O=C(CNC(=O)/C(=C\c1ccccc1)NC(=O)c1ccc(Br)cc1)OCc1ccccc1	-23	-5.6*	13	-29	-24	10
Cc1[nH]nc(SCC(=O)NC2CCCCC2)c1[N+](=O)[O-]	-3	0.15	10	-1	-15	x
Cn1c(=S)[nH]c2ccccc21	11	x	12	-5	-10	-2
SMILES	NPY-Y1 PAM-ag	KCC2 mod	NPY Y1 blocker	NPY2 pot ag	Furin inh	NPY-Y2 antag
COc1ccc(C(CNC(=O)c2cc3ccccc3cc2OC)N2CCCC2)cc1 (configuration not stated)	-35	0.88	28*	-30	-8	18*
CCOC(=O)c1nn(-c2ccccc2)c2nnc(Cc3ccccc3)c(=O)n12	7	-0.26	10	11	-22	1
COc1ccc(CNCc2cccc(Oc3ccccc3)c2)cc1	-42	-1.2	21*	-42	-11	x
COc1ccc(S(=O)(=O)N2CCCN(CC(=O)Nc3ccc(OC)c(Cl)c3)CC2)cc1	-46	-0.034	38*	-21	-13	18*
CC1CCN(c2nc(N3CCCCC3)nc(N3CCCCC3)n2)CC1	-1	x	-1	10	-24	x
O=[N+]([O-])c1cc(C(F)(F)F)cc([N+](=O)[O-])c1NCCNC(=S)Nc1cccc(F)c1	11	-0.78	x	-9	-5	x
COc1cc2c(cc1OC)CN(C(=O)c1cccc([N+](=O)[O-])c1)CC2	3	-0.77	x	3	-18	x
Cc1cccc2cc(CN(Cc3nnnn3Cc3ccco3)C3CCCC3)c3nnnn3c12	-20	-1.1	5	-4	10	5
CCOc1ccccc1NS(=O)(=O)c1cccc2nsnc12	2	2.9	2	2	-9	5
O=C(NC1CCCCC1)C(c1ccc2ncccc2c1)N(Cc1ccccc1)C(=O)c1ccc2c(c1)OCCO2 (configuration not stated)	-6	x	5	13	-11	2
COc1cc(N(C)C)c([N+](=O)[O-])cc1C(=O)N1CCOCC1	-3	0.2	-3	2	-11	x
COc1ccccc1Cn1c(-c2ccccc2OC)nc2ccccc21	20	x	-1	-10	-14	8
COc1ccc(Oc2ccc3c(C(F)(F)F)cc(C(F)(F)F)nc3n2)cc1	9	0.086	11	6	-6	1
OC(c1cc(C(F)(F)F)nc2c(Cl)cc(Cl)cc12)C1CCCCN1 (configuration not stated)	66*	1.4	x	62*	-28	x
Cc1cc(NC(=O)Cc2ccccc2)ccc1NC(=O)c1cccs1	4	x	0	-2	-14	x
CCOc1ccc(C(=O)Nc2ccc(Cc3ccncc3)cc2)cc1Br	14	-1.3	-1	7	-27	x
FC(F)(F)c1cccc(NC(=S)NNC(=S)Nc2ccc(Cl)cc2)c1	74*	-2.2	x	45*	-26	x
CCCOCCOC(=O)c1[nH]c2c(c1C)C(=O)CC(c1cc(OC)ccc1OC)C2 (configuration not stated)	-33	-0.62	35*	-3	-18	31*
CCCCCCCOC(=O)C[N+](C)(C)CCOC1CC2CCC1(C)C2(C)C (configuration not stated)	-51	1.4	13	0	-4	15
COc1ccc(OC)c(CNC(=O)Cc2c(C(=O)O)[nH]c3ccccc23)c1	64*	-2.3	-6	13	-19	4
N#Cc1c(NCCN)nc(-c2ccccc2)c2c1CCCC2	-37	x	29*	-33	-19	24*
Cc1ccc(-c2cnc(NCc3cc4c(cc3[N+](=O)[O-])OCO4)n2C)cc1C	102*	-0.13	-16	88*	-21	x
COC(=O)C1CC(=O)c2sccc2C1 (configuration not stated)	-25	0.86	9	-5	-28	-1
O=C(NC1CCCC1)C1CC1c1ccccc1 (configuration not stated)	10	-0.35	4	7	25*	2
